Hits are enriched below; roughly 1.6% of the tested compounds scored in any of these assays.
VLA-4 inh: inhibition in a human VLA-4 binding assay; P13612; VLA-4 expressing cells, ligand binding flow cytometry; inhibition, % (about 7 µM as worked out from the volumes in the protocol); 330,000 tested, 0.2% active; AID 2557; in the data active = inhibition above about 50%
NR1D1 modulator: modulators of human Rev-erb alpha DNA binding; P20393; activity, % at 10 µM; Rev-erbα–FITC-DNA binding, fluorescence polarization, 90 min; 370,000 tested, 0.79% active;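 active = activity above about 14%, limit read from the data; passing the limit was not always enough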;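 note: 0% = DMSO wells with 35 nM protein and 100% = DMSO wells with 750 nM protein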
NR2E3 ag-1: agonists of human nuclear receptor NR2E3 | GST-NR2E3/biotin-RetCOR TR-FRET, 1536-well | inhibition of corepressor binding, % at 4.78 µM | 320,000 tested, 0.12% active;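 active = percent inhibition above the cutoff of mean plus 3 SD of all tested compounds, set per screening campaign, cut at about 20% in these data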;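 note: 0% = DMSO wells and 100% = biotin wells as full block of FRET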
Target sequence (Q9Y5X4 whole entry, looked up): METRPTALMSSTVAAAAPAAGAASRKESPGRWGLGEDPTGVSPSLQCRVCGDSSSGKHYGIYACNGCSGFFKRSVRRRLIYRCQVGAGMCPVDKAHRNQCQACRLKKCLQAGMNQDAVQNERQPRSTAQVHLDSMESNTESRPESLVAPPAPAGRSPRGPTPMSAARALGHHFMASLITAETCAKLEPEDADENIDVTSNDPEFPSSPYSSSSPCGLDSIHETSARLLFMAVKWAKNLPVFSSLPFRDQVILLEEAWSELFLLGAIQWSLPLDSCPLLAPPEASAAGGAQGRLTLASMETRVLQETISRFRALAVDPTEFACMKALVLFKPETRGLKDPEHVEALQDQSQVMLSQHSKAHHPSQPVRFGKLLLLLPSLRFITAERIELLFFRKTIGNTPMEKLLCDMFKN
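System: GST-tagged NR2E3 plus biotinylated RetCOR corepressor; Amount: 1.35 nM GST-tagged NR2E3 final; Dosing: single nominal compound dose of 4.8 µM; Schedule: 5 h incubation at 4 °C; Technique: TR-FRET with europium anti-GST and streptavidin-D2, 340 nm excitation; Controls: biotin wells as high control, 0.6% DMSO wells as low control.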
NR2E3 ag-2: agonists of human NR2E3 nuclear receptor; inhibition of corepressor binding, % at 3.98 µM; 360,000 tested, 0.35% active; CHO-S Gal4-NCOR/VP16-NR2E3 two-hybrid, luciferase; AID 602229; Q9Y5X4;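 active = inhibition above the mean of all tested compounds plus 3 SD, cut at about 70% in these data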;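 note: 0% = DMSO with NR2E3 transfected cells and 100% = cells lacking NR2E3 construct; higher means lower luciferase signal from less NR2E3 corepressor binding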
PG9 Ab binder: small molecules binding HIV-1 gp120 antibody PG9. TR-FRET gp120-PG9 antibody binding. inhibition, % at 6.7 µM. 360,000 tested, 0.43% active. AID 624416; in the data active = inhibition above about 8.5%
NR2E3 ag confirm: NR2E3 agonism confirmed in two-hybrid assay. 2,300 tested, 51% active. shares compounds with NR2E3 ag-2. inhibition, % at 3.98 µM. CHO-S mammalian two-hybrid NR2E3-NCOR, luciferase luminescence. AID 624378;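 active = average inhibition above a cutoff equal to the mean inhibition of all tested compounds plus one SD, cut at about 70% in these data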;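 note: 0% = DMSO in NR2E3 cells and 100% = DMSO in cells lacking NR2E3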
GAL4-VP16 luc: counter-screen for NR2E3 agonists: GAL4-VP16 reporter inhibitors; AID 624379; 2,300 tested, 29% active; inhibition, % at 3.98 µM; shares compounds with NR2E3 ag-2; CHO-S GAL4-VP16 luciferase reporter, luminescence;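 active = mean inhibition above a cutoff equal to the average over all tested compounds plus one standard deviation, cut at about 70% in these data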;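 note: luciferase from a UAS reporter driven by GAL4-VP16 transactivation; 0% = DMSO with VP16-transfected cells and 100% = DMSO with cells lacking VP16; higher means less reporter light so more repression of VP16 activity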
Starred values were filed as active, the others as inactive; i = inactive; x = no result shown.

SMILES	VLA-4 inh	NR1D1 modulator	NR2E3 ag-1	NR2E3 ag-2	PG9 Ab binder	NR2E3 ag confirm	GAL4-VP16 luc
N#Cc1cccc(NC(=O)OCCN2C(=O)CCC23CCC(c2ccccc2)CC3)c1 (centres undefined)	x	-6	x	x	x	x	x
CC(=O)c1cc(-c2cccc(CO)c2)c(=O)n2c1CCC2	x	2	x	x	x	x	x
Cc1cccc2c1cnn2C(=O)Nc1cc(F)ccc1F	1	4	0	-28	-1	x	x
Cc1ccc(NS(=O)(=O)c2ccc(C(=O)N3CCN(c4ncccn4)CC3)cc2)cc1	8	1	-1	83*	0	74*	57
Cc1ccc(OCc2cc(C(=O)N(C)Cc3cnn(-c4ccccc4C)c3)no2)cn1	-17	-4	1	80*	0	56	49
COc1cc2c(Nc3ccc(Br)cc3F)ncnc2cc1OCC1CCN(C)CC1	x	5	x	x	x	x	x
COc1ccc([C@@H]2C[C@H]3[C@@H](CN2S(=O)(=O)c2ccccc2)C(=O)C[C@@H](c2cccc(Cl)c2)N3S(=O)(=O)c2ccc(C)cc2)cc1	x	x	x	62	x	72*	55
Cc1cc(C(=O)O[C@@H]2CCC[C@@]3(C(=O)N(Cc4ccccc4)c4ccccc43)[C@H]2NC(=O)CCc2ccccc2)no1	x	4	x	x	x	x	x
CCCC[C@@H](CC)COC(=O)/C=C/c1ccc(OC)cc1	x	4	x	x	x	x	x
CCN(CC)c1ccc(/C=C/c2ccc3ccc(OC)cc3[n+]2CC)cc1	i	-2	-6	64	-34	98*	77*
O=C(Nc1ccc(Br)cc1)c1cccc(S(=O)(=O)Nc2cnc3ccccc3c2)c1	9	-1	2	84*	-2	98*	86*
O=C1N[C@H](Cc2ccccc2)COC(=O)[C@H](Cc2ccc(F)cc2)C/C=C\C[C@H]1CC(=O)N(CCO)Cc1ccccc1	11	2	x	62	0	63	16
Cc1cc(C)c(C#N)c(SCc2nnc(-c3ccccc3)o2)n1	0	1	-3	88*	0	73*	38
CCOc1cccc(/C=N/NC(=S)Nc2ccccc2[N+](=O)[O-])c1O	12	-3	3	83*	-1	53	26
O=C(COC(=O)c1cn(-c2ccccc2)nc1-c1ccc(F)cc1)Nc1ncc(Cl)cc1Cl	-1	5	1	-31	0	x	x
CCS(=O)(=O)N1CCC(C(=O)NCc2ccc(OC)cc2OC)CC1	-6	-4	-2	0	0	x	x
CC(C)C[C@@H](CN1CCC[C@@H]1CN1C(=S)NC[C@@H]1Cc1ccc(O)cc1)N1C[C@H](Cc2ccccc2)N(CCc2ccccc2)C1=S	x	x	x	53	x	-3	25
Cc1ccc(NS(=O)(=O)c2ccc3c(c2)NC(=O)CCS3)cc1C	8	5	-1	54	2	-2	22
Cc1cccc(OCCCC(=O)Nc2ccc(S(=O)(=O)Nc3nccs3)cc2)c1C	27	0	0	6	1	x	x
O=C(CNS(=O)(=O)c1cccc(Cl)c1)Nc1ccc(-c2nc3ccccc3s2)cc1	-13	-5	-4	-141	-2	x	x
CCCc1cc(=O)[nH]c(SC/C=C/c2ccccc2)n1	2	0	1	16	-2	x	x
CS(=O)(=O)c1ccc(-c2nnc(NC(=O)c3cccc(N4C(=O)CCC4=O)c3)o2)cc1	1	-4	1	-30	0	x	x
COc1cccc2sc(Nc3nc(-c4ccccn4)cs3)nc12	-26	x	2	97*	x	100*	-25
Cc1nc2ccc(NS(=O)(=O)c3ccc(C)c(C)c3)cc2s1	5	-2	2	81*	0	96*	80*
CNC(=S)Nc1ccc(OC)c(OC)c1	3	2	1	1	0	x	x
SMILES	VLA-4 inh	NR1D1 modulator	NR2E3 ag-1	NR2E3 ag-2	PG9 Ab binder	NR2E3 ag confirm	GAL4-VP16 luc
O=C1Nc2ccccc2C1Cc1ccccc1 (centres undefined)	-1	-7	1	-3	-1	x	x
CSc1ccccc1NC(=S)Nc1ccc(S(N)(=O)=O)cc1	19	-5	2	-3	0	x	x
CCCCCCCCSC1=CC(=O)C(OC)=C(OC)C1=O	x	8	x	59	3	93*	68
COC(=O)[C@]12C[C@H](CC(=O)NCCc3ccccc3OC)C(=O)N(Cc3ccccc3)C1=C[C@H](COCc1ccccc1)O[C@@H]2C	x	-1	x	x	x	x	x
Cc1cc(C)n2nc(SCC(=O)c3cc(C)n(-c4cc(C)on4)c3C)nc2n1	-1	-1	2	92*	-1	94*	81*
Cc1onc(-c2ccccc2Cl)c1C(=O)Nc1nc2c(s1)CCCC2	-10	-3	5	82*	-1	86*	-41
CCCCNC(=O)c1ccc(N2CCOCC2)c(NS(=O)(=O)c2ccc(OC)cc2)c1	-3	3	1	-8	-3	x	x
O=C(COC(=O)c1cc([N+](=O)[O-])ccc1N1CCOCC1)Nc1ccc(Cl)cc1	-17	-1	2	-25	1	x	x
CN(CC(=O)Nc1cccc(F)c1)C(=O)c1ccc(N2CCCCC2)c([N+](=O)[O-])c1	-8	2	5	53	-1	54	49
COC(=O)c1cc(S(=O)(=O)N2CCC(c3cc(OC)ccc3OC)C2)c[nH]1 (centres undefined)	11	3	2	81*	-1	69	62
O=S(c1cc(Cl)cc(Cl)c1O)c1cc(Cl)cc(Cl)c1O	x	-1	x	84*	0	99*	78*
OC(c1cccc(OCc2ccccc2)c1)c1nnc(-c2ccccc2)o1 (centres undefined)	-10	-3	2	87*	1	92*	76*
COc1ccccc1Sc1nc(-c2ccccn2)ncc1OC	11	3	-4	78*	-2	45	-1
Cc1ccc(C)c(N2CCN(S(=O)(=O)c3csc(C(N)=O)c3)CC2)c1	2	1	1	61	-1	17	39
COCCCN1C(=O)[C@H](CC(=O)NCc2ccccc2)[C@]2(C(=O)OC)CCCCC=C12	x	0	x	x	x	x	x
CCNC(=S)NNC(=O)CSc1nc2ccccc2c(=O)n1-c1ccc(Cl)cc1	x	-2	x	x	x	x	x
Cc1nc2ccccc2n1Cc1ccc(Cl)cc1	7	-3	4	92*	0	94*	83*
Cc1ccc(NC(=O)c2cc(C)n(-c3ccccc3)c2C)cc1	24	5	-1	59	-4	37	-34
O=S(=O)(NCC1CCCO1)c1ccc(-c2ccc(S(=O)(=O)NCC3CCCO3)cc2)cc1 (centres undefined)	10	-1	3	67	1	92*	73*

Screening data deposited in PubChem by several laboratories.
